Drawing on ChEMBL document CHEMBL4229344 (Eur J Med Chem, 2018), this text covers Activity for one compound.

The target of assay [1] is Cyclin-dependent kinase 4 (Homo sapiens) (UniProt P11802). Briefly: Binding affinity to wild-type human full length CDK4 (M1 to E303 residues) expressed in mammalian expression system assessed as residual binding level at 1 uM by Kinomescan method relative to control. In a few lines:
(§1)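 Single-concentration (1 μM) competition-binding screen run by KINOMEscan against a panel of 468 purified kinases and mutants. The read-out is the relative binding activity of the test compound to each kinase.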

Assay [2] has as its target Cyclin-dependent kinase 4/cyclin D1 (Homo sapiens) (UniProt P11802+P24385). Briefly: Binding affinity to wild-type human full length CDK4/cyclinD1 (M1 to E303 residues) expressed in mammalian expression system assessed as residual binding level at 1 uM by Kinomescan method relative to control. In a few lines: as §1
The target of assay [3] is Casein kinase I isoform alpha-like (Homo sapiens) (UniProt Q8N752). The assay is described as follows: Binding affinity to wild-type human full length CSNK1A1L (M1 to N337 residues) expressed in bacterial expression system assessed as residual binding level at 1 uM by Kinomescan method relative to control. Summed up: as §1
Chain of Casein kinase I isoform alpha-like (Homo sapiens) (Q8N752 whole entry, the tested form may be a part, canonical isoform): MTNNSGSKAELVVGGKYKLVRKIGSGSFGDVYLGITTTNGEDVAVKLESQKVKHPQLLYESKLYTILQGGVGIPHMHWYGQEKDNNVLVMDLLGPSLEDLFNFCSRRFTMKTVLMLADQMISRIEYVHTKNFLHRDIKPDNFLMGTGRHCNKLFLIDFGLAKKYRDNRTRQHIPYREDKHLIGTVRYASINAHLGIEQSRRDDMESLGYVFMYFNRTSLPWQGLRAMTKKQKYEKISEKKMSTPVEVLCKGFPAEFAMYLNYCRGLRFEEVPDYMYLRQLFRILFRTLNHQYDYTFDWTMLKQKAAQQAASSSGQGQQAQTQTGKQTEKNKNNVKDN
Assay [4] deals with Eukaryotic translation initiation factor 2-alpha kinase 1 (Homo sapiens) (UniProt Q9BQI3). The assay is described as follows: Binding affinity to wild-type human partial length EIF2AK1 (Q147 to E603 residues) expressed in mammalian expression system assessed as residual binding level at 1 uM by Kinomescan method relative to control.
In assay [5] the target is Receptor tyrosine-protein kinase erbB-2 (Homo sapiens) (UniProt P04626). Briefly: Binding affinity to wild-type human partial length ERBB2 (K646 to V1225 residues) expressed in mammalian expression system assessed as residual binding level at 1 uM by Kinomescan method relative to control.
In assay [6] the test system is Receptor-type tyrosine-protein kinase FLT3 (Homo sapiens), P36888 [D835H]. Briefly: Binding affinity to human partial length FLT3 D835H mutant (V592 to Y969 residues) expressed in bacterial expression system assessed as residual binding level at 1 uM by Kinomescan method relative to control. In a few lines: (§2)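 Kinome-wide single-concentration binding screen (KINOMEscan) at 1 μM against a panel of 468 purified kinases and mutants. Read-out is relative binding of each kinase compared with control. Selectivity across the panel was summarised as an S(10) score.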

Assay [7] addresses Hormonally up-regulated neu tumor-associated kinase (Homo sapiens) (UniProt P57058). Briefly: Binding affinity to wild-type human partial length HUNK (A31 to K354 residues) expressed in bacterial expression system assessed as residual binding level at 1 uM by Kinomescan method relative to control.
Assay [8] concerns the target Inhibitor of nuclear factor kappa-B kinase subunit beta (Homo sapiens) (UniProt O14920). Briefly: Binding affinity to wild-type human full length IKK-beta (M1 to S756 residues) expressed in mammalian expression system assessed as residual binding level at 1 uM by Kinomescan method relative to control. Summed up: as §1
The subject of assay [9] is Mast/stem cell growth factor receptor Kit (Homo sapiens), P10721 [A829P]. The assay is described as follows: Binding affinity to human partial length KIT A829P mutant (I571 to D952 residues) expressed in mammalian expression system assessed as residual binding level at 1 uM by Kinomescan method relative to control. Summed up:
as §2

Assay [10] deals with Tyrosine-protein kinase Lyn (Homo sapiens) (UniProt P07948). Briefly: Binding affinity to wild-type human partial length LYN (C219 to Q511 residues) expressed in bacterial expression system assessed as residual binding level at 1 uM by Kinomescan method relative to control.
Chain of Tyrosine-protein kinase Lyn (Homo sapiens) (P07948 2-512 limits assumed): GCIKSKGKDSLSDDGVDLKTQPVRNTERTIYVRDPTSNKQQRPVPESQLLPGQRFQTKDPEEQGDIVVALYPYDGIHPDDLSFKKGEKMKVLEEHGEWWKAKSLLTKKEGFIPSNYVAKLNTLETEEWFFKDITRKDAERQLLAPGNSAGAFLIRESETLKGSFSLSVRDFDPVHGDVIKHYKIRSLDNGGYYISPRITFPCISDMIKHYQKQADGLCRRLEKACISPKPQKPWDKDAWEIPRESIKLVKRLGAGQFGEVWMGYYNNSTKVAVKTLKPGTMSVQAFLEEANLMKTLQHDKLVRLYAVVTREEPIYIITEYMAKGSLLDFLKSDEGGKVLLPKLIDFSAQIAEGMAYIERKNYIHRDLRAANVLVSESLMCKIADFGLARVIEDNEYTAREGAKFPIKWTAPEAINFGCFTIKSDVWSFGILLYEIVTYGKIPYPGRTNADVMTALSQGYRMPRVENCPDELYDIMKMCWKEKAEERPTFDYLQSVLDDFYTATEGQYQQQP
Assay [11] concerns the target MAP kinase-interacting serine/threonine-protein kinase 1 (Homo sapiens) (UniProt Q9BUB5). The assay is described as follows: Binding affinity to wild-type human full length MKNK1 (M1 to L424 residues) expressed in mammalian expression system assessed as residual binding level at 1 uM by Kinomescan method relative to control. Summed up:
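Single-concentration KINOMEscan (DiscoverX) binding screen at 1 μM against a panel of 468 purified kinases and mutants. The read-out is binding relative to control.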

Assay [12] concerns the target Serine/threonine-protein kinase MRCK beta (Homo sapiens) (UniProt Q9Y5S2). Briefly: Binding affinity to wild-type human partial length MRCKB (L56 to S417 residues) expressed in bacterial expression system assessed as residual binding level at 1 uM by Kinomescan method relative to control.
Assay [13] concerns the target Serine/threonine-protein kinase 4 (Homo sapiens) (UniProt Q13043). Briefly: Binding affinity to wild-type human full length MST1 (M1 to F487 residues) expressed in bacterial expression system assessed as residual binding level at 1 uM by Kinomescan method relative to control. In a few lines: (§3)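 KINOMEscan competition binding against 468 purified kinases/mutants, test compound at 1 µM; residual binding relative to control.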

The target in assay [14] is 1-phosphatidylinositol 3-phosphate 5-kinase (Homo sapiens) (UniProt Q9Y2I7). The assay is described as follows: Binding affinity to wild-type human partial length PIKFYVE (F1512 to C2098 residues) expressed in mammalian expression system assessed as residual binding level at 1 uM by Kinomescan method relative to control. Summed up:
(§4)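 KINOMEscan competition binding against a panel of 468 purified kinases/mutants, compound tested at 1 μM; readout is relative binding activity versus control.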

For assay [15], the target named is cAMP-dependent protein kinase catalytic subunit alpha (Homo sapiens) (UniProt P17612). The assay is described as follows: Binding affinity to wild-type human partial length PKAC-alpha (G10 to F351 residues) expressed in bacterial expression system assessed as residual binding level at 1 uM by Kinomescan method relative to control.
Assay [16] deals with Membrane-associated tyrosine- and threonine-specific cdc2-inhibitory kinase (Homo sapiens) (UniProt Q99640). Briefly: Binding affinity to wild-type human partial length PKMYT1 (A88 to G366 residues) expressed in bacterial expression system assessed as residual binding level at 1 uM by Kinomescan method relative to control. Summed up: as §4
Chain of Membrane-associated tyrosine- and threonine-specific cdc2-inhibitory kinase (Homo sapiens) (Q99640 whole entry, the tested form may be a part): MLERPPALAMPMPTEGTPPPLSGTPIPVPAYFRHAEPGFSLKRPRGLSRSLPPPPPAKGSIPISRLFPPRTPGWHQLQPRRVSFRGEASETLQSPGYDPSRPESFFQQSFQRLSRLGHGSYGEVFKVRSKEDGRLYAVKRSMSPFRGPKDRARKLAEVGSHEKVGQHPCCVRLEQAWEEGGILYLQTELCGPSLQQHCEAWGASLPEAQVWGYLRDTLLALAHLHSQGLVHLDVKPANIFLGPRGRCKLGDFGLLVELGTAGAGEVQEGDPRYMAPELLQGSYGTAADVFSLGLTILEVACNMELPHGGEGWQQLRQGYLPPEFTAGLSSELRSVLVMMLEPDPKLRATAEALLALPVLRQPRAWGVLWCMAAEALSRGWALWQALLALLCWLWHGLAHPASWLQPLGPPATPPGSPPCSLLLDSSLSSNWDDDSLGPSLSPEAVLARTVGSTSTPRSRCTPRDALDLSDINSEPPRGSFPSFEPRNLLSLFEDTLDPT
The target of assay [17] is Serine/threonine-protein kinase PLK2 (Homo sapiens) (UniProt Q9NYY3). Briefly: Binding affinity to wild-type human partial length PLK2 (H58 to F354 residues) expressed in mammalian expression system assessed as residual binding level at 1 uM by Kinomescan method relative to control. Summed up:
as §4

Assay [18] concerns the target Ribosomal protein S6 kinase beta-1 (Homo sapiens) (UniProt P23443). Briefly: Binding affinity to wild-type human partial length S6K1 (M1 to S421 residues) expressed in mammalian expression system assessed as residual binding level at 1 uM by Kinomescan method relative to control.
Assay [19] deals with SRSF protein kinase 1 (Homo sapiens) (UniProt Q96SB4). The assay is described as follows: Binding affinity to wild-type human full length SRPK1 (M1 to S655 residues) expressed in bacterial expression system assessed as residual binding level at 1 uM by Kinomescan method relative to control. Summed up: as §3
The target of assay [20] is Non-receptor tyrosine-protein kinase TYK2 (Homo sapiens) (UniProt P29597). The assay is described as follows: Binding affinity to wild-type human partial length TYK2 JH2 pseudokinase domain (G556 to D888 residues) expressed in mammalian expression system assessed as residual binding level at 1 uM by Kinomescan method relative to control.
Assay [21] concerns the target Serine/threonine-protein kinase WNK3 (Homo sapiens) (UniProt Q9BYP7). The assay is described as follows: Binding affinity to wild-type human partial length WNK3 (M1 to D434 residues) expressed in mammalian expression system assessed as residual binding level at 1 uM by Kinomescan method relative to control.

SMILES strings stand for the structures.

Chain of Serine/threonine-protein kinase PLK2 (Homo sapiens) (Q9NYY3 whole entry, looked up, the tested form may be a part): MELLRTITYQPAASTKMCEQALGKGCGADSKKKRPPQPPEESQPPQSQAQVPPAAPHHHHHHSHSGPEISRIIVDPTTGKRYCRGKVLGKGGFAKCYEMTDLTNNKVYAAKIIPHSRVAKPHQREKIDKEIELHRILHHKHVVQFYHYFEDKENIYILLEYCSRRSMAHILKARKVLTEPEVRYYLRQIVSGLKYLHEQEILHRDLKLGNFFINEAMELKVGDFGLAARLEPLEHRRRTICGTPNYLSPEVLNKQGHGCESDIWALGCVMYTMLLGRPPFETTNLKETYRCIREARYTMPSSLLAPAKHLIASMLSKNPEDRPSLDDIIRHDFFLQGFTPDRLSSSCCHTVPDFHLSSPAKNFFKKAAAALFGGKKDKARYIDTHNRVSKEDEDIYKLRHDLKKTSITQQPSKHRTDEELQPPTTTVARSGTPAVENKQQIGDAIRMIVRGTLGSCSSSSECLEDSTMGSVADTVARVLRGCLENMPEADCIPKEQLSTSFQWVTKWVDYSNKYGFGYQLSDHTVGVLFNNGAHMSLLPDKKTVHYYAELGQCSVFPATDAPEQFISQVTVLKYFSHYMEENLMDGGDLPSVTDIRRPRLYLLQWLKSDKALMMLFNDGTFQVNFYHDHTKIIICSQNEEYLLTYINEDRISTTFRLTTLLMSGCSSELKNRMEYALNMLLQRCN
Chain of 1-phosphatidylinositol 3-phosphate 5-kinase (Homo sapiens) (Q9Y2I7 whole entry, the tested form may be a part): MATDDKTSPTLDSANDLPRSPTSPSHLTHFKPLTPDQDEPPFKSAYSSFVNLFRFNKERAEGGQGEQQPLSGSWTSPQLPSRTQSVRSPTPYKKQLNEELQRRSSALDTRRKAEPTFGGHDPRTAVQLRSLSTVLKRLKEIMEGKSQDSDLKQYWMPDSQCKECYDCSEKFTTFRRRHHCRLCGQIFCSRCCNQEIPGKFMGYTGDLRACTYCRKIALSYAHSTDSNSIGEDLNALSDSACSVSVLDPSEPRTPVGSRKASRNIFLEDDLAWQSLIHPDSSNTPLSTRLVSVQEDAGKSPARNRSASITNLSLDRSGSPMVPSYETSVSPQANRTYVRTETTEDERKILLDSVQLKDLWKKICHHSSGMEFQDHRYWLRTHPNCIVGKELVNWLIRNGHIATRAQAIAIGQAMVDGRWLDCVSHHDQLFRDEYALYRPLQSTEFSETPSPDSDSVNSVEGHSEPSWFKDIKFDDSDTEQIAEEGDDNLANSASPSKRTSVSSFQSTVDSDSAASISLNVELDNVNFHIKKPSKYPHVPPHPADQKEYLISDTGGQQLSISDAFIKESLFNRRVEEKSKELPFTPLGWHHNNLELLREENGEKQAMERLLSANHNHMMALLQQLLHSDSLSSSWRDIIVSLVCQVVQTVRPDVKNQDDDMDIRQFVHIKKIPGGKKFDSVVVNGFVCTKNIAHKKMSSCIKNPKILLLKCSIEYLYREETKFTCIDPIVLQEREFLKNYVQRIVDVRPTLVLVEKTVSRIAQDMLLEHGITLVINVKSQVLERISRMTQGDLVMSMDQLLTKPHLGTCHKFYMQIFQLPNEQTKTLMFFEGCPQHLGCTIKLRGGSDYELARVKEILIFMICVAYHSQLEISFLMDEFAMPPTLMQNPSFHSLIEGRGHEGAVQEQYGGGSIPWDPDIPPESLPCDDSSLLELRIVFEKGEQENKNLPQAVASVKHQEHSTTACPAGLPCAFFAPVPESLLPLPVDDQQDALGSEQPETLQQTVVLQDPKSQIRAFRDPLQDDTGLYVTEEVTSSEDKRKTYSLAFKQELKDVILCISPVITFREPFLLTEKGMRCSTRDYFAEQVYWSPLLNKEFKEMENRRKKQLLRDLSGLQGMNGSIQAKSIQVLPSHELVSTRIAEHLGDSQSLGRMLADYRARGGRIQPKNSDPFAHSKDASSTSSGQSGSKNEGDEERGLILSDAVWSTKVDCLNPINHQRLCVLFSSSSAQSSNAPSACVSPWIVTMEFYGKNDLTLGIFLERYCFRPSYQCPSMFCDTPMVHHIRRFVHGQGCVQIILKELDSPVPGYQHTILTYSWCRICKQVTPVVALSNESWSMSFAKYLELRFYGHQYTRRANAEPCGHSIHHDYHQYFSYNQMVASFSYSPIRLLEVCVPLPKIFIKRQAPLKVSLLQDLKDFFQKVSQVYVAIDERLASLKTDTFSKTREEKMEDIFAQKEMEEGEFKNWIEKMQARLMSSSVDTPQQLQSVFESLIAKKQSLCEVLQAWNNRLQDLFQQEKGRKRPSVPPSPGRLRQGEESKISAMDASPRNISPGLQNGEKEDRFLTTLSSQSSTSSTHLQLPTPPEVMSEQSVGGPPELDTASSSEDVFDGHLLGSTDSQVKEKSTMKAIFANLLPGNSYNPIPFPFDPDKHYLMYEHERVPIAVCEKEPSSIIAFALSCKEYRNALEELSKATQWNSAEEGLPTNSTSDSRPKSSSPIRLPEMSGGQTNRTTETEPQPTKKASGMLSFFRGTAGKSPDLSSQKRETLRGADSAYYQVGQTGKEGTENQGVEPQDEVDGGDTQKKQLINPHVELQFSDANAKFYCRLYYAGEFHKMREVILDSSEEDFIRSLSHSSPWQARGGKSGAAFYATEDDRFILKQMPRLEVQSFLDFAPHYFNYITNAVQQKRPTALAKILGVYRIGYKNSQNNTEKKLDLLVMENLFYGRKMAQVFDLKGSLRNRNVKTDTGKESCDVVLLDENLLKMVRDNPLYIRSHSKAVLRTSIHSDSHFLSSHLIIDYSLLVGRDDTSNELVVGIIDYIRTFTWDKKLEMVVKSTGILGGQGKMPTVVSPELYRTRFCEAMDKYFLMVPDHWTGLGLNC
Chain of Hormonally up-regulated neu tumor-associated kinase (Homo sapiens) (P57058 whole entry, the tested form may be a part): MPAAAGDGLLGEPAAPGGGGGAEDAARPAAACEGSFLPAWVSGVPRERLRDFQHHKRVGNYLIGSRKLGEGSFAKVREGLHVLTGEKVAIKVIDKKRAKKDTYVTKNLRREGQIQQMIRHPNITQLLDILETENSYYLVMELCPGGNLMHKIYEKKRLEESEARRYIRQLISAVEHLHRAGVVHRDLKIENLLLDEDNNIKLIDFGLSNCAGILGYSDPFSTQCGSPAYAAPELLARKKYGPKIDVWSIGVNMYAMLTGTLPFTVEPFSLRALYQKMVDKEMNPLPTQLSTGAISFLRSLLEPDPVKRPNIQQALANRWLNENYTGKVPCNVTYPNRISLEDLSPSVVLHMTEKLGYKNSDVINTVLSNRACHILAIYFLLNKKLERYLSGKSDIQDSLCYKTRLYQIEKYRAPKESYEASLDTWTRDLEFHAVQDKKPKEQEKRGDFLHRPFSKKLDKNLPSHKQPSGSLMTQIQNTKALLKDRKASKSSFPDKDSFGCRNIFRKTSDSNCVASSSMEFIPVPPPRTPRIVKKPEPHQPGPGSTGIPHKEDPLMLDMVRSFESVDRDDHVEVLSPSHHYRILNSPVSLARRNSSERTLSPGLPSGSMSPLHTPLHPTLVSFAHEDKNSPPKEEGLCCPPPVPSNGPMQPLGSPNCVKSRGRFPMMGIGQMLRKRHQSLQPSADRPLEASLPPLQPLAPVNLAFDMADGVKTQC

For the compound `Cc1ccc(NC(=O)c2ccc(CN(CCN(C)C)C(=O)c3cccnc3)cc2)cc1Nc1nccc(-c2cccnc2)n1`, the Activity in assay [1] came to 100%; in assay [2], 100%; in assay [3] it was 93%; in assay [4], 100%; in assay [5], 85%; in [6], 100%. Also, the Activity came out at 90% in [7]; 96% in assay [8]; 81% in [9]; 97% in assay [10]; 100% in assay [11]; 99% in [12]. Besides, the Activity in [13] was 79%; in assay [14] it was 91%; in assay [15], 95%; in assay [16] it was 84%; in [17], 87%; in assay [18], 100%. Also, the values for the Activity in [19], in assay [20] and in [21] were 92%, 91% and 100%, respectively.
